Like-named read-outs stand apart in the source and are kept apart here.
Legend:
[1] = system: male C57/BL6 mice; assay: In vivo toxicity study; conditions: for calcification in organs / histopathological analysis of the major organs (liver, heart, kidney) / toxicity in vivo (clinical pathology chemistry profile, complete blood count): 60 μg/kg i.p., three weeks
[2] = system: mice or rats; conditions: cited from earlier work
[3] = In vitro metabolic stability in monkey liver microsomes; type: in vitro ADME; conditions: 0.5 μM compound, 1 mg/ml microsomal protein, NADPH, 37°C, n=3, mean±S.D.
Method in brief: (§1)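 Pooled liver microsomes (1 mg/ml protein) with 0.5 μM test compound, added from acetonitrile stock, in 0.2 M phosphate pH 7.4 with NADPH-regenerating system (1.3 mM NADP+, 3.3 mM glucose-6-phosphate, 0.4 U/ml G6P dehydrogenase), shaken at 37°C. Samples at 5–120 min quenched in acetonitrile with deuterated internal standard, centrifuged, and analysed by LC-MS/MS for % remaining. Half-life reported; n=3, mean±S.D.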

[4] = In vitro metabolic stability in human liver microsomes; type: in vitro ADME; conditions: 0.5 μM compound, 1 mg/ml microsomal protein, NADPH, 37°C, n=3, mean±S.D.
Method in brief: as §1

[5] = In vitro metabolic stability in rat liver microsomes; type: in vitro ADME; conditions: 0.5 μM compound, 1 mg/ml microsomal protein, NADPH, 37°C, n=3, mean±S.D.
Method in brief: as §1

[6] = In vitro metabolic stability in dog liver microsomes; type: in vitro ADME; conditions: 0.5 μM compound, 1 mg/ml microsomal protein, NADPH, 37°C, n=3, mean±S.D.
Method in brief: as §1

[7] = biological target: T1, human CYP27A1 (Homo sapiens, UniProt Q02318); assay: Metabolism by purified recombinant CYP27A1 in reconstituted system; type: in vitro ADME; conditions: 50 μM substrate in 0.45% cyclodextrin, 1 μM human CYP27A1, 1 h incubation
T1 sequence (Q02318 34-531): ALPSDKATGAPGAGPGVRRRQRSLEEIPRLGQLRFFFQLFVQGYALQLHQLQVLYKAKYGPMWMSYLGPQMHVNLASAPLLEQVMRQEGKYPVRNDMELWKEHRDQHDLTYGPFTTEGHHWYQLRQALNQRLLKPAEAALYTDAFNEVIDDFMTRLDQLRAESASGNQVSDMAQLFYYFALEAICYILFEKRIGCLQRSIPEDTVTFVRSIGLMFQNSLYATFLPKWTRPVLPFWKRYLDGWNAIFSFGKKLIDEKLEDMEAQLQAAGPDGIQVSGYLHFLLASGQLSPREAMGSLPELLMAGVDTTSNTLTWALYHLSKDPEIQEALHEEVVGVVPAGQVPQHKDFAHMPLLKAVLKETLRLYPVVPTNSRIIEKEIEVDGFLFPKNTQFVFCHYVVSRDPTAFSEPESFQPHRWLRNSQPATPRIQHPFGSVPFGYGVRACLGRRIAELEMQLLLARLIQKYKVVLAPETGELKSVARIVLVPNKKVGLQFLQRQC
Method in brief: (§2)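 Reconstituted system: adrenodoxin (15 μM), adrenodoxin reductase (4 μM), purified recombinant human CYP11A1 or CYP27A1 (1 μM). Substrate at 50 μM final, solubilised in 0.45% 2-hydroxypropyl-β-cyclodextrin. Incubation 1 h, extended for some analogs to 2 h (CYP11A1) or 3 h (CYP27A1). Products extracted with dichloromethane and resolved by reverse-phase HPLC. Read-outs are % substrate conversion and number of products.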

[8] = In vitro metabolic stability in mouse liver microsomes; type: in vitro ADME; conditions: 0.5 μM compound, 1 mg/ml microsomal protein, NADPH, 37°C, n=3, mean±S.D.
Method in brief: as §1

[9] = type: in vitro ADME, human, rat, mouse, monkey, dog
[10] = biological target: T2, rat CYP24A1 (Rattus norvegicus, UniProt Q09128); assay: Metabolism by purified recombinant CYP24A1 in reconstituted system; type: in vitro ADME; conditions: phospholipid vesicles, 0.025 mol secosteroid/mol phospholipid, 1 μM rat CYP24A1, 1 h
T2 sequence (Q09128 36-514): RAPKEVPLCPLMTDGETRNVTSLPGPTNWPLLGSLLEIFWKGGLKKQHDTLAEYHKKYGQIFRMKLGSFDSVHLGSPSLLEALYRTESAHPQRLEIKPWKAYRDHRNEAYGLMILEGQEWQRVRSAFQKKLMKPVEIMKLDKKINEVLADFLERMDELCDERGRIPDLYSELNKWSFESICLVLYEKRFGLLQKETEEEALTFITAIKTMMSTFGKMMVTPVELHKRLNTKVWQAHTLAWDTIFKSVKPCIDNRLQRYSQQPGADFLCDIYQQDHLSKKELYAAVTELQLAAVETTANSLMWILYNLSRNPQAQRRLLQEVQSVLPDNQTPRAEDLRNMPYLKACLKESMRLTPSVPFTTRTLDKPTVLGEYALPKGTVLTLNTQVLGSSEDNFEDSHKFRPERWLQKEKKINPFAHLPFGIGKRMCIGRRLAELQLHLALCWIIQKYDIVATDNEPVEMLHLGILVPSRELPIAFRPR
Method in brief: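 Reconstituted system: purified recombinant rat CYP24A1 (1 μM), adrenodoxin (15 μM) and adrenodoxin reductase (4 μM). Test compound incorporated into phospholipid vesicles at 0.025 mol secosteroid/mol phospholipid. Incubated 1 h. Products extracted with dichloromethane and resolved by reverse-phase HPLC. Result expressed as percentage conversion of substrate to products and number of products.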

[11] = biological target: T3, human CYP11A1 (Homo sapiens, UniProt P05108); assay: Metabolism by purified recombinant CYP11A1 in reconstituted system; type: in vitro ADME; conditions: 50 μM substrate in 0.45% cyclodextrin, 1 μM human CYP11A1, 1 h incubation
T3 sequence (P05108 40-521): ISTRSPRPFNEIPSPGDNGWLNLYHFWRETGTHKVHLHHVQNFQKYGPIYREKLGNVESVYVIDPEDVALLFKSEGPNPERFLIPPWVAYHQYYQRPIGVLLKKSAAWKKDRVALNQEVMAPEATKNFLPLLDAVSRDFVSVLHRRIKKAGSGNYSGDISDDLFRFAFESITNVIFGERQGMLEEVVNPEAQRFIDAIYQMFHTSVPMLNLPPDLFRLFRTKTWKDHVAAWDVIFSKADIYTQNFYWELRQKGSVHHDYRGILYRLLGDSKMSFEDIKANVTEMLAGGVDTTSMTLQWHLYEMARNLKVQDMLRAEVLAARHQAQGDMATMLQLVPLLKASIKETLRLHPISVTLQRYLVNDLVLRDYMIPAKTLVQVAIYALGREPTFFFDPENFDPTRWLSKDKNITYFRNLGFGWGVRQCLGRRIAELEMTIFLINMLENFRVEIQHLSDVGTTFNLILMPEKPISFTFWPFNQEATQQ
Method in brief: as §2

[12] = system: mice; conditions: up to 30 μg/kg for three weeks; cited from earlier work
[13] = system: rats; conditions: 3 μg/kg for seven consecutive days; cited from earlier work
[14] = 60 μg/kg i.p. once daily for three weeks

| SMILES | half-life in liver microsomes, Monkey [3] | body weight [1, 14] | serum calcium [1, 14] | calcification in organs [1] | histopathological analysis of the major organs (liver, heart, kidney) [1] | toxicity in vivo (clinical pathology chemistry profile, complete blood count) [1] | half-life in liver microsomes, Human [4] | half-life in liver microsomes, Rat [5] | half-life in liver microsomes, Dog [6] | CYP27A1 No. of different products (at least 2% of total secosteroids) [7] | half-life in liver microsomes, Mouse [8] | half-life in liver microsomes, average of five different species [9] | CYP24A1 No. of different products (at least 2% of total secosteroids) [10] | other results |
| --- | --- | --- | --- | --- | --- | --- | --- | --- | --- | --- | --- | --- | --- | --- |
| C=C1/C(=C\C=C2/CCC[C@]3(C)[C@@H]([C@H](C)CCCC(C)(C)O)CC[C@@H]23)C[C@@H](O)C[C@@H]1O [1,25(OH)2D3, 1,25-dihydroxy vitamin D3, reference compound] |  |  |  |  |  |  |  |  |  |  |  |  |  | body weight ([1]; 2 μg/kg i.p. once daily for three weeks): 21 ± 1 g; serum calcium ([1]; 2 μg/kg i.p. once daily for three weeks, positive control): 14.6 ± 0.48 mg/dL; dose reported to generate hypercalcemia ([2]; mice (ref 37) or rats (ref 20)): ≥ 1 µg/kg |
| C=C1CC[C@H](O)C/C1=C/C=C1\CCC[C@@]2(C)C1CC[C@@H]2[C@@](C)(O)CCCC(C)C (stereo partly drawn) [20R(OH)D3, 20R-hydroxyvitamin D3] | 15 ± 1 min | 25 ± 1 g | 8.6 ± 0.77 mg/dL | Calcification was not present | unremarkable histology | did not show toxicity | 34 ± 2 min | 19 ± 3 min | 21 ± 2 min | 3 | 25 ± 1 min | 30 min | 4 | CYP27A1 % conversion of substrate to products [7]: 90% |
| C=C1CC[C@H](O)C/C1=C/C=C1\CCC[C@@]2(C)[C@H]1CC[C@@H]2[C@@](C)(O)CCCC(C)C [20S(OH)D3, 20S-hydroxyvitamin D3] | 37 ± 1 min | 25 ± 1 g | 8.8 ± 0.66 mg/dL | Calcification was not present | six out of the seven mice treated with 20S(OH)D3 show unremarkable histology | did not show toxicity | 60 ± 4 min | 43 ± 1 min | 47 ± 1 min | 3 | 42 ± 2 min | 50 min | 3 | highest possible dose that does not cause noticeable cytotoxic effects ([1]; i.p. once daily for three weeks, stated as probable): 60 µg/kg; CYP11A1 % conversion of substrate to products [11]: 21%; CYP11A1 No. of different products (at least 2% of total secosteroids) [11]: 3; effect on systemic calcium levels [12]: no effect on systemic calcium levels; effect on systemic calcium levels [13]: no effect on systemic calcium levels |
| C=C1CC[C@H](O)C/C1=C/C=C1\CCC[C@]2(C)[C@@H]([C@H](C)CCCC(C)(C)O)CC[C@@H]12 [25(OH)D3, 25-hydroxyD3] |  |  |  |  |  |  |  |  |  |  |  |  |  | dose reported to generate hypercalcemia ([2]; in vivo): ≥ 1 µg/kg |

Source: paper PMC4015637 (Anticancer research, 2014)
